Paper PMC5259643 (Journal of Veterinary Internal Medicine, 2017)

What was measured:
[1] = molecular target: Steroidogenic factor‐1 (SF‐1) (Canis lupus familiaris, UniProt A0A5K7W231); assay: Cortisol and mRNA in normal canine primary adrenocortical cell suspensions; type: cell-based, dogs; settings: 10^‐8 to 10^‐5 M
Procedure, shortened: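 Primary adrenocortical cells from normal canine adrenals were cultured as suspensions, with synthetic ACTH added to mimic hypercortisolism. Cells were exposed to SF-1 inverse agonists, with a DMSO vehicle control. Cortisol was measured in the culture media. RT-qPCR gave relative mRNA expression of steroidogenic enzymes, SF-1 and MC2R.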

[2] = Hypothyroidism after low‐dose radioiodine in hyperthyroid cats; type: in vivo; settings: 30 hypothyroid cats supplemented
Procedure, shortened: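 Hyperthyroid cats successfully treated with low-dose 131I (n = 569) had serum T4 and TSH measured at 1, 3, 6, 12 and ≥18 months after treatment. Cats that developed high TSH were classed as overtly hypothyroid if T4 was low, or subclinically hypothyroid if T4 was normal.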

[3] = Simvastatin in dogs with hyperlipidemia; type: in vivo; settings: three months; n = 5; range 181–399

Chain of Steroidogenic factor‐1 (SF‐1) (A0A5K7W231 1-461): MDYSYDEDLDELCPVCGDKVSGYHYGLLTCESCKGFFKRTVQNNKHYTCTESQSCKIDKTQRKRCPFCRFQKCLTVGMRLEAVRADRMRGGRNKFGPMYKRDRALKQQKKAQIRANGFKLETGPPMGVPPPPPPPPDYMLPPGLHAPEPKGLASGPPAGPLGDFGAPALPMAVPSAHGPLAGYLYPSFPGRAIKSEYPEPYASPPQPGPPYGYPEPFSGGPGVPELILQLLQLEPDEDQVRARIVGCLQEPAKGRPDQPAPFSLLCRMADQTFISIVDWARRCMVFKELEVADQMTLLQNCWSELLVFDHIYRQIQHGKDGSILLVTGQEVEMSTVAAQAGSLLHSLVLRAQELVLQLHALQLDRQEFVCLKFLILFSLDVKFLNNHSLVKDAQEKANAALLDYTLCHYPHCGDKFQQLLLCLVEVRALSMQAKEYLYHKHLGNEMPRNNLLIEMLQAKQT

## CCOC(=O)C(C)Oc1cccc2c(=O)n(CC(=O)Nc3ccc4c(c3)OCCO4)ccc12 (stereo not drawn) [IsoqA]
[1]
  effect on cortisol production: no significant effect on cortisol production

## N[C@@H](Cc1cc(I)c(Oc2cc(I)c(O)c(I)c2)c(I)c1)C(=O)O [Levothyroxine]
[2]
  serum TSH and creatinine: significantly decreased both serum TSH and creatinine concentrations

## CCC(C)(C)C(=O)O[C@H]1C[C@@H](C)C=C2C=C[C@H](C)[C@H](CC[C@@H]3C[C@@H](O)CC(=O)O3)[C@H]21 [simvastatin]
[3]
  plasma cholesterol: 298 ± 109.9
